From ChEMBL document CHEMBL3872284, “Hydrazone Linker as a Useful Tool for Preparing Chimeric Peptide/Nonpeptide Bifunctional Compounds” (ACS Med Chem Lett, 2017)
Calls of active or inactive are those of the source. The rule behind the calls is not given here.

Columns and labels:
[1] = target: T1, Mu-type opioid receptor (Rattus norvegicus, UniProt P33535); experiment: Displacement of [3H]DAMGO from MOR in Sprague-Dawley rat brain homogenate measured after 180 mins by scintillation counting analysis; assay type: tissue-based
[2] = target: T2, Delta-type opioid receptor (Rattus norvegicus, UniProt P33533); experiment: Displacement of [3H]DELT2 from DOR in Sprague-Dawley rat brain homogenate measured after 180 mins by scintillation counting analysis; assay type: tissue-based
[3] = test system: Mus musculus; experiment: Analgesic activity in C57BL6 mouse assessed as increase in thermal stimulus-induced paw withdrawal latency at 48 umol/kg, iv measured after 30 mins by plantar test; assay type: functional, organism-based
Summary of the method: (§1)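 Heat-induced paw withdrawal (plantar test) after intravenous dosing. Readings taken over a time course to 120 min post-injection and expressed as % maximal possible effect (%MPE). n=6–8 animals per group, with morphine-treated animals as comparator and significance testing versus morphine.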

[4] = test system: Rattus norvegicus; experiment: Analgesic activity in Wistar rat assessed as increase in thermal stimulus-induced tail-flick latency at 12 nmol/kg administered intrathecally measured up to 60 mins; assay type: functional
Summary of the method: (§2)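 Intrathecal injection followed by tail-flick testing at 5 to 120 min post-injection. Responses expressed as % maximal possible effect (%MPE). Doses given in nmol/kg. n=6–8 animals per group, with a morphine group and statistics versus morphine.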

[5] = target: T1, Mu-type opioid receptor; experiment: Displacement of [3H]DAMGO from MOR in rat brain homogenate measured after 60 mins by microbeta scintillation counting analysis; assay type: tissue-based
[6] = target: T2, Delta-type opioid receptor; experiment: Displacement of [3H]DELT2 from DOR in rat brain homogenate measured after 60 mins by microbeta scintillation counting analysis; assay type: tissue-based
[7] = target: Substance-P receptor (Rattus norvegicus, UniProt P14600); experiment: Displacement of [Leu-3,4,5-3H(N)]-Substance P from NK1 receptor in rat brain homogenate measured after 60 mins by microbeta scintillation counting analysis; assay type: tissue-based
[8] = test system: Mus musculus; experiment: Analgesic activity in C57BL6 mouse assessed as effect on thermal stimulus-induced paw withdrawal latency at 80 umol/kg, iv measured after 30 mins by plantar test relative to control; assay type: functional; summary of the method: as §1
[9] = test system: Mus musculus; experiment: Analgesic activity in C57BL6 mouse assessed as effect on thermal stimulus-induced tail-flick latency at 20 to 80 umol/kg, iv measured after 5 mins; assay type: functional
Summary of the method: (§3)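 Tail-flick test after intravenous injection. Latencies recorded at time points from 5 to 120 min post-dose and converted to % maximal possible effect (%MPE). Groups of n=6–8 animals, compared against a morphine-treated group.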

[10] = test system: Mus musculus; experiment: Analgesic activity in C57BL6 mouse assessed as effect on thermal stimulus-induced tail-flick latency at 80 umol/kg, iv measured up to 30 mins relative to control; assay type: functional; summary of the method: as §3
[11] = test system: Mus musculus; experiment: Analgesic activity in C57BL6 mouse assessed as effect on thermal stimulus-induced tail-flick latency at 80 umol/kg, iv measured after 60 mins relative to control; assay type: functional; summary of the method: as §3
[12] = test system: Mus musculus; experiment: Analgesic activity in C57BL6 mouse assessed as effect on thermal stimulus-induced tail-flick latency at 80 umol/kg, iv measured after 120 mins relative to control; assay type: functional; summary of the method: as §3
[13] = test system: Rattus norvegicus; experiment: Analgesic activity in Wistar rat assessed as effect on thermal stimulus-induced tail-flick latency at 2 nmol/kg administered intrathecally measured after 15 mins relative to control; assay type: functional; summary of the method: as §2

T1 sequence (P33535 whole entry): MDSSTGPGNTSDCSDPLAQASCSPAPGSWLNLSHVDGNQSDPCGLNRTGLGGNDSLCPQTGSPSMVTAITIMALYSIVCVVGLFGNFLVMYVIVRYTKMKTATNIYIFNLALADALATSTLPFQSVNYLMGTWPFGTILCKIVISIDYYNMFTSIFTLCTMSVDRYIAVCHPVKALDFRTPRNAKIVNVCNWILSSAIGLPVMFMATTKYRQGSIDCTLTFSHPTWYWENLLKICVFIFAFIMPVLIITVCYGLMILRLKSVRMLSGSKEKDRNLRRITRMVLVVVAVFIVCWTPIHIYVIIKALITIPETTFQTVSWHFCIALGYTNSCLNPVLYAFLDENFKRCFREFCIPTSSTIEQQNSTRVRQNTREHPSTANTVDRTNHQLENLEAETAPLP
T2 sequence (P33533 whole entry): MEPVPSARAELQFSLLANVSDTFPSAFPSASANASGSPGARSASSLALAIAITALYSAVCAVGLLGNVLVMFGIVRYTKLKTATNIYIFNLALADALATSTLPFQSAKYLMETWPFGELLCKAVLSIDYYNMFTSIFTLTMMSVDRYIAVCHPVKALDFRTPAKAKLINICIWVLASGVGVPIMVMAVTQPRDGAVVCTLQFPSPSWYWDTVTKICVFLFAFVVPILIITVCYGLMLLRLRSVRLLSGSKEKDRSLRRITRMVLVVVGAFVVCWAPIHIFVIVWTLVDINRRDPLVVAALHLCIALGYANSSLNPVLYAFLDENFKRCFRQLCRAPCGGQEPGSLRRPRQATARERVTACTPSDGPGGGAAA
Substance-P receptor, sequence (P14600 whole entry): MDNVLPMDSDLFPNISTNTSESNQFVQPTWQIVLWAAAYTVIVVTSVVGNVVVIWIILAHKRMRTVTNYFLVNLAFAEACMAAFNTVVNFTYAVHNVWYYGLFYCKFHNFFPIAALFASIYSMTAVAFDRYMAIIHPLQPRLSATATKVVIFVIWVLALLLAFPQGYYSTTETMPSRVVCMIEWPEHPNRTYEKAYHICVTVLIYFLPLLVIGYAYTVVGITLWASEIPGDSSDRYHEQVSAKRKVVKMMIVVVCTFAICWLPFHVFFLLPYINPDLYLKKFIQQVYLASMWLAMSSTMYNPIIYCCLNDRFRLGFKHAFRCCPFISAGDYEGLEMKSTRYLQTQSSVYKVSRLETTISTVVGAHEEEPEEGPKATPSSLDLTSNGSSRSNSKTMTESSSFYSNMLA

C[C@@H](NC(=O)[C@@H](N)Cc1ccc(O)cc1)C(=O)NCC(=O)N[C@@H](Cc1ccccc1)C(=O)NNC(=O)[C@@H](N)Cc1ccccc1
IC50 [1]: 0.74 nM | IC50 [2]: 15 nM

C[C@@H](NC(=O)[C@@H](N)Cc1ccc(O)cc1)C(=O)NCC(=O)N[C@@H](Cc1ccccc1)C(=O)NN
IC50 [1]: 4.7 nM | IC50 [2]: 230 nM

CN1CC[C@]23c4c5ccc(O)c4O[C@H]2[C@@H](O)C=C[C@H]3[C@H]1C5
Activity [3]: Active | Activity [4]: Active

C[C@@H](NC(=O)[C@@H](N)Cc1ccc(O)cc1)C(=O)NCC(=O)N[C@@H](Cc1ccccc1)C(=O)N/N=C/c1cc(C(F)(F)F)cc(C(F)(F)F)c1.O=C(O)C(F)(F)F
IC50 [5]: 12.7 nM | IC50 [6]: 74.2 nM | IC50 [7]: 4.24 nM | MPE [8]: 75.41% | MPE [9]: 84.81% | MPE [10]: 94.26% | MPE [11]: 69.84% | MPE [12]: 16.84% | MPE [13]: 80.31%
